# Screening data: PubChem, several laboratories
# Most compounds without a hit are left out; they make up all but 4.8% or so of the library.
# T cruzi inh = T. cruzi replication inhibition | T. cruzi beta-gal in NIH3T3, luminescence, 90 h | inhibition, % (concentration not given with the values) | 1.4% of 300,000 active | AID 1885;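 active = mean inhibition across valid replicates above about 55%, limit read from the data; inconclusive = mean below that limit but half or more replicates reach it; inactive = mean below it, under half of replicates reach it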;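 note: signal also drops with host cell toxicity which is not excluded here; 0% = plate median of DMSO wells and 100% = zero luminescence signal; higher percent means less beta-gal luminescence so fewer parasites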
#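 System – NIH/3T3 host cells with β-galactosidase reporter T. cruzi · Doses – single 50 nL compound addition per well in DMSO · Reagent – 5000 T. cruzi trypomastigotes/well · Medium – Low-serum DMEM with 2% FBS · Timing – ≥90 h infection period, 3 h prior cell attachment · Evaluation – parasite load inhibition, % · Technique – GalScreen luminescence, 60 min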
# Jurkat NFkB inh = lowers PMA/ionomycin-induced NF-kB signal in Jurkat cells; PMA/ionomycin-induced NF-kB luciferase reporter, luminescence; inhibition, % at 4 µM; 0.53% of 330,000 active; in the data active = inhibition above about 50%
# HSF1 inh = HSF1 inhibition. NIH3T3-HGL HSE-luciferase, MG132-induced, luminescence 8 h; stronger effect = lower value. activity change, negative = inhibition, % at 7.5 µM (by protocol). 0.77% of 300,000 active. AID 2098;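 active = more than half of replicate wells show activity change below -50%, luminescence cut by over half; inconclusive = some wells, but at most half, below -50%; inactive = no replicate well below -50%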;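 note: luciferase reports HSF-1 transcriptional activity via heat shock element; 0% = median of DMSO wells and -100% = zero luminescence signal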
# 697 NFkB inh = lowers PMA/ionomycin-induced NF-kB signal in 697 B cells | 697 B-cell NF-kB luciferase reporter, 16 h | inhibition, % at 4 µM | 0.33% of 330,000 active; in the data active = inhibition above about 35%
# GPR7 antag = human neuropeptides B/W receptor 1 antagonism | GPR7-expressing cells, fluorescence antagonist assay | inhibition, % at 4.4 µM | 1.1% of 290,000 active | AID 1861; in the data active = inhibition above about 16%, passing the limit was not always enough;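 note: cells stimulated with the agonist NPW; 0% = agonist with vehicle and 100% = vehicle without agonist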
# Target sequence (P48145 whole entry, looked up): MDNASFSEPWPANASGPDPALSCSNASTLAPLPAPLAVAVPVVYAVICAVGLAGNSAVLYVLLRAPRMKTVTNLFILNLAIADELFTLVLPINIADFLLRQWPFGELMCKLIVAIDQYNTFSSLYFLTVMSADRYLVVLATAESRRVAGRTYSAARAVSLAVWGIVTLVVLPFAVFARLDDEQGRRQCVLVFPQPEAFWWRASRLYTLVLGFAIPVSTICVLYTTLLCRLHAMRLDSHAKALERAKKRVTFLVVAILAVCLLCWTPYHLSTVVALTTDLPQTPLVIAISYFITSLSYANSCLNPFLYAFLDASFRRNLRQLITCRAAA
# HSF1 activator = increases HSF-1 driven luciferase reporter signal | NIH3T3-HGL HSF-1 luciferase reporter, MG132, 8 h; 100% = twice DMSO control signal | activation, % at 9 µM | 1.7% of 300,000 active;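 active = mean replicate activation of at least 50% with a set share of replicates each reaching 50%; inconclusive = only one of those two conditions met; inactive = mean below 50% and too few replicates reaching it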;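 note: 0% = median of the neutral control wells and 100% = twice that signal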
# Jurkat NFkB conf = inhibitors of the PMA/ionomycin-induced NF-kB reporter in Jurkat cells, retest; shares compounds with Jurkat NFkB inh; Jurkat NF-kB luciferase, 16 h; inhibition, % at 4 µM; 27% of 2,700 active; AID 435020;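 active = inhibition reaching about 45% at 4 µM in either replicate, limit read from the data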;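 note: plate controls were PMA/ionomycin stimulated DMSO wells for no effect and unstimulated DMSO wells for full effect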
# 697 NFkB conf = inhibitors of the PMA/ionomycin-induced NF-kB reporter in 697 B cells, retest. 35% of 2,000 active. shares compounds with 697 NFkB inh. inhibition, % at 4 µM. 697 B-cell NF-kB luciferase, 16 h; in the data active = inhibition mostly above about 28%, no sharp cut-off; inactive = mostly below about 22%
# * marks the source's active call; other numbers are inactive results; u = inconclusive; x = no result given.
SMILES,T cruzi inh,Jurkat NFkB inh,HSF1 inh,697 NFkB inh,GPR7 antag,HSF1 activator,Jurkat NFkB conf,others
C=CCn1c(O)c(/C(C)=N/N2CCCCCC2)c(=O)[nH]c1=O,7,-26,5,-20,-21,13,x,
CCCCn1c(O)c(C(C)=Nc2ccc(C(=O)O)cc2)c(=O)[nH]c1=O,-2,-8,-11,5,-8,5,x,
Fc1ccc(Cn2nnnc2C(c2ccc(Cl)cc2)N2CC=C(c3ccc(F)cc3)CC2)cc1 (stereo unspecified),69*,3,5,14,-1,14,x,
CCOC(=O)C(O)(c1ccc(NC(=O)Oc2ccccc2)cc1)C(F)(F)F (stereo unspecified),-4,3,3,-7,-2,-10,x,
O=C(OC1CCN(CCCl)CC1)C(c1ccccc1)c1ccccc1,x,1,x,13,x,x,x,
COc1cc2c(cc1OC)[C@@H]1C(=O)c3ccc4c(c3O[C@@H]1CO2)C[C@H](C(C)C)O4,-20,74*,-7,71*,21*,-1,78*,697 NFkB conf=81*
CN(C)P(=O)(C(Cl)=C(N1CCCCC1)N1CCCCC1)N(C)C,15,-17,-8,41*,11,-15,x,697 NFkB conf=23
CC(C)COP(=O)(OCC(C)C)C(O)c1cccnc1 (stereo unspecified),-4,-2,-8,-6,2,-2,x,
C[C@@H]1C[C@H]2OC(=O)C3(CO3)[C@H]2[C@H](O)[C@]2(C)C(=O)C3OC3[C@@H]12 (stereo partly specified),-41,-9,8,-134,x,28,x,
CC(=O)OC[C@]12CCC(C)=C[C@H]1O[C@@H]1[C@H](O)[C@@H](OC(C)=O)[C@@]2(C)[C@]12CO2,x,97*,x,98*,x,x,99*,697 NFkB conf=94*
COc1ccc(-n2cnc3cc(C(=O)N4CCC5(CC4)OCCO5)ccc32)cc1,-20,50*,-8,-11,2,17,8,
COc1cc2nc(CN3CC=C(c4ccccc4)CC3)[nH]c(=O)c2cc1OC,32,59*,14,26,x,36,52*,
CN1CC=C(c2c[nH]c3ccccc23)CC1,-8,-11,-2,-19,-10,-12,x,
C[C@@H]1O[C@@H](O[C@H]2C[C@@H](O)[C@]3(CO)[C@H]4[C@H](O)C[C@]5(C)[C@@H](C6COC(=O)C6)CC[C@]5(O)[C@@H]4CC[C@]3(O)C2)[C@H](O)[C@H](O)[C@H]1O (stereo partly specified),0,96*,-1,-403,-10,-19,72*,697 NFkB conf=-496
Cc1cccn2c(=O)c3cc(C(=O)N4CCC5(CC4)OCCO5)n(C)c3nc12,12,53*,-6,-26,8,4,30,
COC(=O)C(C)Oc1cc(C)cc2oc(=O)c3c(c12)CCC3 (stereo unspecified),4,14,8,36*,-6,10,x,697 NFkB conf=55*
Cc1cc(N=Nc2ccccc2C)ccc1N,3,-72,17,-330,x,17,x,697 NFkB conf=-113
COC(=O)C1=C(c2ccc(OC(F)(F)F)cc2)C[C@@H]2CC[C@H]1N2C(=O)NCc1cc(C)oc1C(F)(F)F,x,0,x,4,x,x,x,
C/C=C(\C)C(=O)N[C@@H](c1ccccc1)[C@@H](O)C(=O)O[C@H]1C[C@@]2(O)[C@@H](OC(=O)c3ccccc3)C3[C@](C)(C(=O)[C@H](OC(C)=O)C(=C1C)C2(C)C)[C@@H](O)C[C@H]1OC[C@@]31OC(C)=O (stereo partly specified),52,66*,-9,-14,13,-6,71*,
Cc1nc2cc(-c3cccc(F)c3)nn2c(C)c1CCC(=O)N1CCC2(CC1)OCCO2,4,18,-5,36*,-8,-10,x,697 NFkB conf=36*
CCCCn1c(O)c(C(CC)=NC(C)c2ccccc2)c(=O)[nH]c1=O (stereo unspecified),-4,6,1,17,-9,4,x,
C[C@@H]1O[C@@H](O[C@@H]2C=C3CC[C@@H]4C(CC[C@]5(C)[C@@H](c6ccc(=O)oc6)CC[C@]45O)[C@@]3(C)CC2)[C@H](O)[C@H](O)[C@H]1O (stereo partly specified),x,100*,x,90*,x,x,94*,697 NFkB conf=99*
NCCc1c[nH]c2ccccc12,x,-10,x,-3,-5,x,x,
COc1ccc2[nH]c(C)c(CCNCc3cccnc3)c2c1,x,-2,x,8,x,x,x,
C=CCn1c(O)c(C(CC)=NC(C)c2ccccc2)c(=O)[nH]c1=O (stereo unspecified),2,-8,24,61*,-10,33,x,697 NFkB conf=39*
SMILES,T cruzi inh,Jurkat NFkB inh,HSF1 inh,697 NFkB inh,GPR7 antag,HSF1 activator,Jurkat NFkB conf,others
Clc1ccc(CNCCc2ccc3c(c2)OCO3)cc1,41,-16,-20,-10,0,-30,x,
CCN(CC)P(c1n(C)cc[n+]1C)N(CC)CC,-11,0,-3,-8,4,-9,x,
C/C=C(\C)C(=O)N[C@@H](c1ccccc1)[C@@H](O)C(=O)O[C@H]1C[C@@]2(O)[C@@H](OC(=O)c3ccccc3)C3[C@](C)(C(=O)[C@H](O)C(=C1C)C2(C)C)[C@@H](O)C[C@H]1OC[C@@]31OC(C)=O (stereo partly specified),53,70*,-11,6,7,-24,64*,
Nc1ccccc1C(=O)OCCc1ccccc1,x,-178,x,-263,x,x,-104,697 NFkB conf=-250
COc1cc2c(cc1OC)C(C(=O)NC(C)C)C1CCCCN1C2=O (stereo unspecified),-2,-12,-5,19,-2,-8,x,
C[C@H]1CCC/C=C/[C@@H]2C[C@H](O)C[C@H]2[C@H](O)/C=C/C(=O)O1,x,98*,x,66*,x,x,-15,697 NFkB conf=81*
N#CCCn1cc(C(=O)Nc2ccc(F)cc2)c(-c2ccc([N+](=O)[O-])cc2)n1,6,11,-1,-4,-7,7,x,
CN(C)c1ccc(/C=C/C=C/c2sc3ccccc3[n+]2C)cc1,71*,20,-8,-44,-8,-2,x,
COC(=O)C1=C(c2ccc(S(C)(=O)=O)cc2)C[C@@H]2CC[C@H]1N2C(=O)NCC1CC1,-13,10,-2,3,x,-8,x,
